Experimental findings from ChEMBL document CHEMBL4004830 (J Med Chem, 2017) are described below.

Activity calls are given as the source filed them. The rule behind the calls is not given here.

Series [1] concerns MV4-11. Briefly: Cell cycle arrest in human MV4-11 cells assessed as accumulation at G2/M phase at 0.40 uM after 24 hrs by propidium iodide staining based flow cytometry (reference value: 17.94%). Format: functional. In general terms: A flow cytometer gives signals particle by particle.
A further series concerns DU-145. The series can be described thus: Growth inhibition of human DU145 cells after 72 hrs by resazurin or MTT assay. In kind it is functional. As to conditions: DU-145, 72 h. A general note: Resazurin is reduced to fluorescent resorufin, in cell work by metabolically active cells.
In series [2] the test system is MV4-11. Briefly: Cell cycle arrest in human MV4-11 cells assessed as accumulation at G2/M phase at 0.04 uM after 24 hrs by propidium iodide staining based flow cytometry (reference value: 17.94%). Format: functional.
The subject of series [3] is MV4-11. The series can be described thus: Cell cycle arrest in human MV4-11 cells assessed as accumulation at sub-G1 phase at 0.40 uM after 24 hrs by propidium iodide staining based flow cytometry (reference value: 1.99%). Format: functional.
For series [4], the system named is MV4-11. The series can be described thus: Cell cycle arrest in human MV4-11 cells assessed as accumulation at sub-G1 phase at 0.20 uM after 24 hrs by propidium iodide staining based flow cytometry (reference value: 1.99%). In kind it is functional.
Series [5] deals with MV4-11. The series can be described thus: Cell cycle arrest in human MV4-11 cells assessed as accumulation at G1 phase at 0.04 uM after 24 hrs by propidium iodide staining based flow cytometry (reference value: 61.01%). Format: functional.
The subject of series [6] is MV4-11. The series can be described thus: Cell cycle arrest in human MV4-11 cells assessed as accumulation at G2/M phase at 0.20 uM after 24 hrs by propidium iodide staining based flow cytometry (reference value: 17.94%). Format: functional.
Series [7] relates to MV4-11. Briefly: Cell cycle arrest in human MV4-11 cells assessed as accumulation at S phase at 0.40 uM after 24 hrs by propidium iodide staining based flow cytometry (reference value: 19.07%). In kind it is functional.
The next series has as its system PC-3. The series can be described thus: Growth inhibition of human PC3 cells after 72 hrs by resazurin or MTT assay. In kind it is functional. As to conditions: PC-3, 72 h.
Series [8] relates to MV4-11. The series can be described thus: Cell cycle arrest in human MV4-11 cells assessed as accumulation at sub-G1 phase at 0.04 uM after 24 hrs by propidium iodide staining based flow cytometry (reference value: 1.99%). Format: functional.
Series [9] addresses Dual specificity tyrosine-phosphorylation-regulated kinase 2 (Homo sapiens) (UniProt Q92630). The series can be described thus: Inhibition of full-length human DYRK2 (1 to 528 amino acid residues) expressed in mammalian expression system at 1 uM in presence of [gamma-33P]-ATP […]. The method in brief:
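Broad kinome panel of 369 kinases screened at 1 µM test concentration.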

The test system of series [10] is Mus musculus. The series can be described thus: Toxicity in nude BALB/c mouse xenografted with human MV4-11 cells assessed as body weight loss at 100 mg/kg, po qd for 33 consecutive days and left untreated for another 50 days. In kind it is organism-based. Conditions: in vivo, 1200 h.
Series [11] has as its system MV4-11. The series can be described thus: Antitumor activity against human MV4-11 cells xenografted in nude BALB/c mouse assessed as tumor growth inhibition at 100 mg/kg, po qd administered for 33 consecutive days measured on day 50. Format: functional, organism-based.
For series [12], the target named is Cyclin-dependent kinase 4/6 (Homo sapiens) (UniProt P11802+Q00534). Briefly: Inhibition of CDK4/6 in human MV4-11 cells assessed as reduction in Rb phosphorylation at Ser780 after 12 to 24 hrs by Western blot analysis. Format: cell-based. The essentials: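 MV4-11 cells treated 12 or 24 h across a dose series; Rb phospho-Ser780 detected by Western blot with β-actin as loading control; two independent experiments.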
For orientation: Immunoblotting shows a protein as a band on a membrane.

The test system of series [13] is Mus musculus. Briefly: Toxicity in nude BALB/c mouse assessed as overt toxicity at 20 to 100 mg/kg, po qd measured up to 14 days post dose. In kind it is organism-based. Conditions: in vivo, 336 h.
The target in the next series is Cytochrome P450 3A4 (Homo sapiens, UniProt P08684). Briefly: Inhibition of CYP3A4 in human liver microsomes using midazolam as substrate in presence of NADPH. In kind it is ADME. The essentials:
(§1)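 Human liver microsomes with NADPH and isoform-specific probe substrate (midazolam CYP3A4, dextromethorphan CYP2D6, ethoxyresorufin CYP1A, tolbutamide CYP2C9, mephenytoin CYP2C19); IC50 reported in µM.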

Series [14] can be described thus: AUC (0 to t) in albino Wistar rat at 5 mg/kg, iv up to 24 hrs by LC-MS/MS analysis. Format: ADME, organism-based. More on the design: dose 5 mg/kg, time < 24 hr, route intravenous. Conditions: in vivo.
The target in series [15] is Cyclin-dependent kinase 7/ cyclin H (Homo sapiens) (UniProt P51946+P50613). The series can be described thus: Inhibition of CDK7/cyclin H (unknown origin) in presence of [gamma-33P]-ATP […]. In kind it is protein-complex assay.
Series [16] has as its system MV4-11. The series can be described thus: Antitumor activity against human MV4-11 cells xenografted in nude BALB/c mouse assessed as tumor growth inhibition at 100 mg/kg, po qd administered for 33 consecutive days and left untreated for another 50 days. Format: functional, organism-based.
A short description of series [17]: Cmax in albino Wistar rat at 5 mg/kg, iv up to 24 hrs by LC-MS/MS analysis. In kind it is ADME, organism-based. Further details: dose 5 mg/kg, route intravenous. As to conditions: in vivo.
The nature of series [18]: Dissociation constant, pKa of the compound by pH-metric titration method. In kind it is physicochemical.
The nature of series [19]: AUC (0 to t) in BALB/c mouse at 10 mg/kg administered via oral gavage measured up to 24 hrs by LC-MS/MS analysis. In kind it is ADME, organism-based. More on the design: dose 10 mg/kg, time < 24 hr, route oral. Conditions: in vivo.
Series [20] in a line: Octanol/aqueous buffer partition co-efficient, log D of the compound at pH 7.4 by shake-flask method. Format: physicochemical.
For another series, the target named is CDK2/Cyclin A2 (Homo sapiens, UniProt P24941). The series can be described thus: Inhibition of CDK2/cyclin A (unknown origin) in presence of [gamma-33P]-ATP […]. Format: protein-complex assay. As to conditions: read-out: Ki(app).
Another series addresses Cytochrome P450 2C9 (Homo sapiens, UniProt P11712). The series can be described thus: Inhibition of CYP2C9 in human liver microsomes using tolbutamide as substrate in presence of NADPH. In kind it is ADME. The method in brief: as §1
Series [21] is described as follows: Clearance in albino Wistar rat at 5 mg/kg, iv up to 24 hrs by LC-MS/MS analysis. As to conditions: in vivo. In kind it is ADME, organism-based.
A short description of series [22]: AUC (0 to t) in albino Wistar rat at 20 mg/kg administered via oral gavage measured up to 24 hrs by LC-MS/MS analysis. Conditions: in vivo. More on the design: dose 20 mg/kg, time < 24 hr, route oral. Format: ADME, organism-based.
The next series addresses CDK6/cyclin D3 (Homo sapiens, UniProt Q00534). The series can be described thus: Inhibition of CDK6/cyclin D3 (unknown origin) in presence of [gamma-33P]-ATP […]. In kind it is protein-complex assay. As to conditions: read-out: Ki(app).
The next series has as its target Cytochrome P450 2C19 (Homo sapiens, UniProt P33261). The series can be described thus: Inhibition of CYP2C19 in human liver microsomes using mephenytoin as substrate in presence of NADPH. In kind it is ADME. The method in brief:
as §1

Series [23] is described as follows: Half life in BALB/c mouse at 2 mg/kg, iv up to 24 hrs by LC-MS/MS analysis. Format: ADME, organism-based. Conditions: in vivo. The method in brief: (§2)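 Single-dose pharmacokinetics in male BALB/c mice, 2 mg/kg IV or 10 mg/kg PO.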
The subject of series [24] is MV4-11. The series can be described thus: Antitumor activity against human MV4-11 cells xenografted in nude BALB/c mouse assessed as tumor volume at 100 mg/kg, po qd administered for 33 consecutive days measured on day 31. In kind it is functional.
Series [25] can be described thus: Clearance in BALB/c mouse at 2 mg/kg, iv up to 24 hrs by LC-MS/MS analysis. Format: ADME, organism-based. As to conditions: in vivo.
Series [26] concerns Mus musculus. The series can be described thus: Toxicity in nude BALB/c mouse assessed as body weight loss at 20 to 100 mg/kg, po qd measured up to 14 days post dose. Conditions: in vivo, 336 h. Format: organism-based.
Series [27] in a line: Half life in BALB/c mouse at 10 mg/kg administered via oral gavage measured up to 24 hrs by LC-MS/MS analysis. Conditions: in vivo. In kind it is ADME, organism-based. The method in brief: as §2
Series [28] is described as follows: AUC (0 to t) in BALB/c mouse at 2 mg/kg, iv up to 24 hrs by LC-MS/MS analysis. In kind it is ADME, organism-based. Further details: dose 2 mg/kg, time < 24 hr, route intravenous. Conditions: in vivo.

Chain of Cyclin-dependent kinase 4/6 (Homo sapiens) (P11802 whole entry, looked up): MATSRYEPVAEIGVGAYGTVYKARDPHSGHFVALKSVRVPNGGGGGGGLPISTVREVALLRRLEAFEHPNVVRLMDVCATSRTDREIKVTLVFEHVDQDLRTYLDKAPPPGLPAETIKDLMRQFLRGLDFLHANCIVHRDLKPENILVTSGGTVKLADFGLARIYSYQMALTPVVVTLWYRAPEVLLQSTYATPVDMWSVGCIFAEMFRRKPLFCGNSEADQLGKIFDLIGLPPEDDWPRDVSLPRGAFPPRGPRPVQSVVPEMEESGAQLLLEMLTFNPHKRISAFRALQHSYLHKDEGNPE
Chain of Cyclin-dependent kinase 4/6 (Homo sapiens) (Q00534 whole entry, looked up): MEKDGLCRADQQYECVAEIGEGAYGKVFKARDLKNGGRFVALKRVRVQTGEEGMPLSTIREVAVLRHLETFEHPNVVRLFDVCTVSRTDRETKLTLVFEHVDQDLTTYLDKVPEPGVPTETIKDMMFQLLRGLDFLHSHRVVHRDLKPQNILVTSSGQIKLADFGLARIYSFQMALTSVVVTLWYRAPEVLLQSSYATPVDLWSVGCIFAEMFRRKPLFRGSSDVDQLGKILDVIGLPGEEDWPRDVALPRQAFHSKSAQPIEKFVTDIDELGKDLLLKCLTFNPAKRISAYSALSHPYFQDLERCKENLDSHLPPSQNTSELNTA
Chain of Cytochrome P450 2C19 (P33261 whole entry): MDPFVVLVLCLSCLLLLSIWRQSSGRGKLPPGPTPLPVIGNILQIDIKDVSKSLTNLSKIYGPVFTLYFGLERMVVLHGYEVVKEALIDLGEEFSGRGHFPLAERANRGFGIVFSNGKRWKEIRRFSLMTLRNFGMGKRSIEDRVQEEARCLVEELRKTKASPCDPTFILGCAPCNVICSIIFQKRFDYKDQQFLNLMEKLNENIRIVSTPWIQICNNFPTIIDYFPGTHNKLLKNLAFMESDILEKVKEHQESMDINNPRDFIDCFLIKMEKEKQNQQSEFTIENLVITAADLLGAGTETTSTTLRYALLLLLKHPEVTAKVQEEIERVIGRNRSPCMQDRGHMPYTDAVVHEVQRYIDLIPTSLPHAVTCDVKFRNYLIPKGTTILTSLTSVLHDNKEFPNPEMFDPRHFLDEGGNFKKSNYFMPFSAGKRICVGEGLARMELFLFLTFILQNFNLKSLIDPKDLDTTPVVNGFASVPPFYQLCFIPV
Chain of Dual specificity tyrosine-phosphorylation-regulated kinase 2 (Homo sapiens) (Q92630 whole entry, the tested form may be a part): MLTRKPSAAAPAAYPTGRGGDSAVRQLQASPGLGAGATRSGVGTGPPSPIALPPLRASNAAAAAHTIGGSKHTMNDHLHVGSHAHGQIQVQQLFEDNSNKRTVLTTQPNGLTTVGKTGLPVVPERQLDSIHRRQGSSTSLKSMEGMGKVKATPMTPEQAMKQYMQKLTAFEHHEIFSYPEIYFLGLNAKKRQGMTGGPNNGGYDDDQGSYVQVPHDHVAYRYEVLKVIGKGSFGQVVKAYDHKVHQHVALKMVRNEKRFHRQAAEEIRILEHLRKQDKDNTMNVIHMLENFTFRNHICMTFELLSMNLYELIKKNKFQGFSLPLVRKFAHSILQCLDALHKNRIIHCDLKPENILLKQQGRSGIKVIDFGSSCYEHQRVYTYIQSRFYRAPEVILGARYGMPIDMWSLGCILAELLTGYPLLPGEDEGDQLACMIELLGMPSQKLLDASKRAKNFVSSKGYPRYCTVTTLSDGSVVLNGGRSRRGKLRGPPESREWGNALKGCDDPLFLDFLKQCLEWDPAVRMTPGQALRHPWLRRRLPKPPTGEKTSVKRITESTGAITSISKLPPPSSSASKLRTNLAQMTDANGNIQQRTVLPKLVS
Chain of Cytochrome P450 2C9 (P11712 whole entry): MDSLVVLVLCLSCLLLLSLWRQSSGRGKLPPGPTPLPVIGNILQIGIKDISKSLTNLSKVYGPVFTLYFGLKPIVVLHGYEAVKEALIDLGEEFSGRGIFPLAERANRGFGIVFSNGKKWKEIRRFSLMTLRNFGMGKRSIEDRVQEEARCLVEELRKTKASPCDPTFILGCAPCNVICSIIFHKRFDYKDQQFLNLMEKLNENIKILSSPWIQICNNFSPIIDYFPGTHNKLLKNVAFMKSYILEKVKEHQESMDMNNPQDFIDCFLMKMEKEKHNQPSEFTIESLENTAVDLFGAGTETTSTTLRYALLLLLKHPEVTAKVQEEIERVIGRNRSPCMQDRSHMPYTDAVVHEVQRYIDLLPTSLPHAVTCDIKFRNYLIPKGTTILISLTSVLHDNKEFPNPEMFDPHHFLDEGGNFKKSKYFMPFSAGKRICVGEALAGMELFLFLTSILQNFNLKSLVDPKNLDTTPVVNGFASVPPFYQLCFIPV
Chain of CDK6/cyclin D3 (P30281 whole entry): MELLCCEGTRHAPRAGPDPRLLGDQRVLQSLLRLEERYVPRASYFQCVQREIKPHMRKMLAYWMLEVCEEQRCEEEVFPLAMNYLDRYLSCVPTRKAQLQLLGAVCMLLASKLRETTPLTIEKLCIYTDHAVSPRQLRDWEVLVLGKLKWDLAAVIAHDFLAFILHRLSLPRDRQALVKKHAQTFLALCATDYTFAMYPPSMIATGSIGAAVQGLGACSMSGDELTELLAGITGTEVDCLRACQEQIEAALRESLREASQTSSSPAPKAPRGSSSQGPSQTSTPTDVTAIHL
Chain of CDK6/cyclin D3 (Q00534 whole entry): as the sequence (Q00534 whole entry, looked up) above
Chain of Cytochrome P450 3A4 (P08684 whole entry, canonical isoform): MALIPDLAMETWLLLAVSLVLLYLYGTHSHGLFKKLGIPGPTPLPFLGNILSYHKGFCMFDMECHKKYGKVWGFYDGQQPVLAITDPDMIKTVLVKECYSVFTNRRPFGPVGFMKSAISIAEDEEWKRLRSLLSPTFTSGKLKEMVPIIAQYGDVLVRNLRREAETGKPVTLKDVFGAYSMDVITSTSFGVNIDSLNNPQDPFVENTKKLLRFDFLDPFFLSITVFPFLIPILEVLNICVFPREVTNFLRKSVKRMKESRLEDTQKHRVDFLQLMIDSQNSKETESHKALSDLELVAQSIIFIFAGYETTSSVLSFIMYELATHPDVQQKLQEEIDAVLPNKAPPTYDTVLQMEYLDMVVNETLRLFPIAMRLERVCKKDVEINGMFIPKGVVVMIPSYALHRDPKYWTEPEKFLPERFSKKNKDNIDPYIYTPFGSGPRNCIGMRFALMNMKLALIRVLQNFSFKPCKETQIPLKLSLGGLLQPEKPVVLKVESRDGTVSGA

As usually defined, the GI50 is the concentration that inhibits growth by half. Read a high GI50 as lower sensitivity of the cells. `CC(=O)c1c(C)c2cnc(Nc3ccc(N4CCNCC4)cn3)nc2n(C2CCCC2)c1=O` [PALBOCICLIB]: the Activity amounted to 5.69% with MV4-11 [1]; 13.4% in the series on MV4-11 [2]; 2.93% with MV4-11 [3]; 4.22% with MV4-11 [4]; 68.17% in the series with MV4-11 [5]; 5.74% in the series with MV4-11 [6]. Also, the Activity in the series with MV4-11 [7] is reported as 6.02%; with MV4-11 [8], 2.66%. Moreover, the GI50 came out at 5.79 µM with DU-145 and 0.071 µM in the series with PC-3.
For orientation: IC50 means the concentration at which inhibition is half-maximal. By AUC(0-t) is commonly meant exposure summed from dosing to a finite time, without extrapolation to infinity. Low readings indicate low exposure, high ones high exposure. Usually Cmax stands for the peak of the concentration-time curve. The pKa is the negative logarithm of the acid dissociation constant. As a reminder, the logD is the decadic logarithm of the distribution of all forms, ionised or not, between an organic phase and buffer at a given pH. Low values mean a more hydrophilic compound, high ones a more lipophilic compound. Broadly, the clearance is a measure of how efficiently the substance is removed, as volume per time. For orientation: half-life means how long it takes for the measured level to halve. By T/C is commonly meant the ratio of treated to control. For `Cc1nc(NC2CCCC2)sc1-c1ccnc(Nc2ccc(N3CCOCC3)cn2)n1`, the inhibition entry in [9] is “Active”. Besides, the Activity result in the series with Mus musculus [10], with Mus musculus [13] and in the series with Mus musculus [26] was “Non-Toxic” throughout. Also, the GI50 was more than 10 µM in the series with DU-145 and 0.15 µM in the series on PC-3. The TGI entry with MV4-11 [11] and in the series with MV4-11 [16] was “Active” throughout. The inhibition result in series [12] is “Dose-dependent effect”. The IC50 at Cytochrome P450 3A4, on Cytochrome P450 2C9 and at Cytochrome P450 2C19 was more than 25 µM in each case. Further, the AUC(0-t) at 24 h in series [14] came to 15.9 µM·h; in series [19], 5.9 µM·h; in [22] it was 15.9 µM·h; in series [28] it was 1.2 µM·h. Further, in series [15], the “Ki(app)” value is “inactive”. This compound also showed a Cmax in series [17] of 38.8 µM. The compound also came in with a pKa in series [18] of 3.98 to 5.68. Moreover, the logD in [20] worked out at 4.4. Further, the results for the Ki at CDK2/Cyclin A2 and at CDK6/cyclin D3 were 4.68 µM and 0.03 µM, respectively. Further, the results for the clearance in series [21] and in [25] were 11.8 mL/min/kg and 58.3 mL/min/kg, respectively. Moreover, the half-life is 1.7 h in [23] and 5 h in [27]. Moreover, the T/C in the series with MV4-11 [24] was 30%.
